# System: not listed separately
# Test: Selectivity index, ratio of EC50 for toxicity in human BEAS2B cells to MIC100 for antifungal activity against Candida albicans ATCC 10231
# Assay type: cell-based
# Conditions: BEAS-2B cells, read-out: Selectivity Index
# Procedure, shortened: (§1)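 Selectivity index is the EC50 against the mammalian line (A549 or BEAS-2B) divided by the MIC against the given fungal strain.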
row,SMILES,selectivity ratio
1,CCCC(O)(Cn1cncn1)c1ccc(Cl)cc1Cl (centres undefined),130
2,CCCCCC(O)(Cn1cncn1)c1ccc(F)cc1 (centres undefined),8

# System: Candida albicans
# Test: Antifungal activity against ITC and FLC-susceptible Candida albicans ATCC MYA-2876 incubated for 48 hrs by modified CLSI M27-A3 protocol based method
# Assay type: functional
# Conditions: ATCC MYA-2876, 48 h
# Procedure, shortened: (§2)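 Because these Candida strains show trailing growth, MIC-2 was read, meaning 50% growth inhibition. Caspofungin and voriconazole were tested here; other controls came from earlier work.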
row,SMILES,MIC50 [µM]
1,CCCC(O)(Cn1cncn1)c1ccc(Cl)cc1Cl (centres undefined),6.5
2,CCCCCC(O)(Cn1cncn1)c1ccc(F)cc1 (centres undefined),28.1

# System: Candida parapsilosis
# Test: Antifungal activity against Candida parapsilosis ATCC 22019 incubated for 48 hrs by modified CLSI M27-A3 protocol based method
# Assay type: functional
# Conditions: Lodderomyces parapsilosis, ATCC 22019, 48 h; read-out: MIC100
# Procedure, shortened: (§3)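 For C. albicans ATCC 10231, C. krusei ATCC 6258 and C. parapsilosis ATCC 22019, MIC-0 was read, meaning complete growth inhibition. For azole controls, MIC-2 (50% growth inhibition) was reported instead. Caspofungin and voriconazole were tested here; other controls came from earlier work.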
row,SMILES,MIC [µM]
1,CCCC(O)(Cn1cncn1)c1ccc(Cl)cc1Cl (centres undefined),< 0.1
2,CCCCCC(O)(Cn1cncn1)c1ccc(F)cc1 (centres undefined),1.7

# System: not listed separately
# Test: Selectivity index, ratio of EC50 for toxicity in human A549 cells to MIC50 for antifungal activity against ITC and FLC-susceptible Candida albicans ATCC MYA-2876
# Assay type: cell-based
# Conditions: read-out: Selectivity Index
# Procedure, shortened: as §1
row,SMILES,selectivity ratio
1,CCCC(O)(Cn1cncn1)c1ccc(Cl)cc1Cl (centres undefined),16
2,CCCCCC(O)(Cn1cncn1)c1ccc(F)cc1 (centres undefined),4

# System: Nakaseomyces glabratus
# Test: Antifungal activity against Candida glabrata ATCC 2001 incubated for 48 hrs by modified CLSI M27-A3 protocol based method
# Assay type: functional
# Conditions: ATCC 2001, 48 h
row,SMILES,MIC50 [µM]
1,CCCC(O)(Cn1cncn1)c1ccc(Cl)cc1Cl (centres undefined),13
2,CCCCCC(O)(Cn1cncn1)c1ccc(F)cc1 (centres undefined),28.1

# System: not listed separately
# Test: Selectivity index, ratio of […] for toxicity in human A549 cells to MIC50 for antifungal activity against Aspergillus nidulans ATCC 38163
# Assay type: cell-based
# Conditions: read-out: Selectivity Index
row,SMILES,selectivity ratio
1,CCCC(O)(Cn1cncn1)c1ccc(Cl)cc1Cl (centres undefined),16
2,CCCCCC(O)(Cn1cncn1)c1ccc(F)cc1 (centres undefined),8

# System: not listed separately
# Test: Selectivity index, ratio of EC50 for toxicity in human BEAS2B cells to MIC50 for antifungal activity against Candida glabrata ATCC 2001
# Assay type: cell-based
# Conditions: BEAS-2B cells, read-out: Selectivity Index
# Procedure, shortened: as §1
row,SMILES,selectivity ratio
1,CCCC(O)(Cn1cncn1)c1ccc(Cl)cc1Cl (centres undefined),8
2,CCCCCC(O)(Cn1cncn1)c1ccc(F)cc1 (centres undefined),4

# System: not listed separately
# Test: Selectivity index, ratio of EC50 for toxicity in human BEAS2B cells to MIC50 for antifungal activity against ITC and FLC-resistant Candida albicans ATCC 1237
# Assay type: cell-based
# Conditions: BEAS-2B cells, read-out: Selectivity Index
# Procedure, shortened: as §1
row,SMILES,selectivity ratio
1,CCCC(O)(Cn1cncn1)c1ccc(Cl)cc1Cl (centres undefined),4
2,CCCCCC(O)(Cn1cncn1)c1ccc(F)cc1 (centres undefined),17

# System: not listed separately
# Test: Selectivity index, ratio of EC50 for toxicity in human BEAS2B cells to MIC50 for antifungal activity against Candida krusei ATCC 6258
# Conditions: BEAS-2B cells
row,SMILES,selectivity ratio
1,CCCC(O)(Cn1cncn1)c1ccc(Cl)cc1Cl (centres undefined),522
2,CCCCCC(O)(Cn1cncn1)c1ccc(F)cc1 (centres undefined),34

# System: not listed separately
# Test: Selectivity index, ratio of EC50 for toxicity in human BEAS2B cells to MIC50 for antifungal activity against Candida albicans ATCC 64124
# Assay type: cell-based
# Conditions: BEAS-2B cells, read-out: Selectivity Index
# Procedure, shortened: as §1
row,SMILES,selectivity ratio
1,CCCC(O)(Cn1cncn1)c1ccc(Cl)cc1Cl (centres undefined),8
2,CCCCCC(O)(Cn1cncn1)c1ccc(F)cc1 (centres undefined),1

# System: Aspergillus nidulans
# Test: Antifungal activity against Aspergillus nidulans ATCC 38163 incubated for 48 hrs by CLSI M38-A2 protocol based method
# Assay type: functional
# Conditions: ATCC 38163, 48 h, read-out: MIC100
row,SMILES,MIC [µM]
1,CCCC(O)(Cn1cncn1)c1ccc(Cl)cc1Cl (centres undefined),6.5
2,CCCCCC(O)(Cn1cncn1)c1ccc(F)cc1 (centres undefined),14.1

# System: not listed separately
# Test: Selectivity index, ratio of EC50 for toxicity in human BEAS2B cells to MIC50 for antifungal activity against ITC and FLC-susceptible Candida albicans ATCC MYA-2310
# Assay type: cell-based
# Conditions: BEAS-2B cells, read-out: Selectivity Index
# Procedure, shortened: (§4)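 Ratio of the compound's EC50 against BEAS-2B cells to its MIC against the named C. albicans strain. […] For C. albicans strains other than ATCC 10231, trailing growth meant MIC-2 was taken, meaning 50% growth inhibition.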
row,SMILES,selectivity ratio
1,CCCC(O)(Cn1cncn1)c1ccc(Cl)cc1Cl (centres undefined),8
2,CCCCCC(O)(Cn1cncn1)c1ccc(F)cc1 (centres undefined),8

# System: Candida albicans
# Test: Antifungal activity against ITC and FLC-susceptible Candida albicans ATCC MYA-2310 incubated for 48 hrs by modified CLSI M27-A3 protocol based method
# Assay type: functional
# Conditions: ATCC MYA-2310, 48 h
row,SMILES,MIC50 [µM]
1,CCCC(O)(Cn1cncn1)c1ccc(Cl)cc1Cl (centres undefined),13
2,CCCCCC(O)(Cn1cncn1)c1ccc(F)cc1 (centres undefined),14.1

# System: not listed separately
# Test: Selectivity index, ratio of EC50 for toxicity in human A549 cells to MIC50 for antifungal activity against ITC and FLC-resistant Candida albicans ATCC MYA-90819
# Assay type: cell-based
# Conditions: read-out: Selectivity Index
# Procedure, shortened: as §1
row,SMILES,selectivity ratio
1,CCCC(O)(Cn1cncn1)c1ccc(Cl)cc1Cl (centres undefined),8
2,CCCCCC(O)(Cn1cncn1)c1ccc(F)cc1 (centres undefined),32

# System: not listed separately
# Test: Toxicity in human BEAS2B cells assessed as reduction in cell viability incubated for 24 hrs by resazurin dye based assay
# Conditions: BEAS-2B cells
# Procedure, shortened: (§5)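 Toxicity tested in the nucleated lines A549 and BEAS-2B to give EC50 values. Selectivity index is EC50 against the mammalian line divided by the MIC against a given fungal strain.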
row,SMILES,EC50 at 24 h [µg/mL]
1,CCCC(O)(Cn1cncn1)c1ccc(Cl)cc1Cl (centres undefined),> 31.3
2,CCCCCC(O)(Cn1cncn1)c1ccc(F)cc1 (centres undefined),33

# System: not listed separately
# Test: Selectivity index, ratio of EC50 for toxicity in human A549 cells to MIC50 for antifungal activity against ITC and FLC-resistant Candida albicans ATCC MYA-1003
# Assay type: cell-based
# Conditions: read-out: Selectivity Index
# Procedure, shortened: as §1
row,SMILES,selectivity ratio
1,CCCC(O)(Cn1cncn1)c1ccc(Cl)cc1Cl (centres undefined),32
2,CCCCCC(O)(Cn1cncn1)c1ccc(F)cc1 (centres undefined),1

# System: not listed separately
# Test: Selectivity index, ratio of EC50 for toxicity in human A549 cells to MIC for antifungal activity against Candida parapsilosis ATCC 22019
# Conditions: not given
row,SMILES,selectivity ratio
1,CCCC(O)(Cn1cncn1)c1ccc(Cl)cc1Cl (centres undefined),1040
2,CCCCCC(O)(Cn1cncn1)c1ccc(F)cc1 (centres undefined),65

# System: not listed separately
# Test: Selectivity index, ratio of EC50 for toxicity in human A549 cells to MIC50 for antifungal activity against ITC and FLC-resistant Candida albicans ATCC 1237
# Assay type: cell-based
# Conditions: read-out: Selectivity Index
# Procedure, shortened: as §1
row,SMILES,selectivity ratio
1,CCCC(O)(Cn1cncn1)c1ccc(Cl)cc1Cl (centres undefined),4
2,CCCCCC(O)(Cn1cncn1)c1ccc(F)cc1 (centres undefined),16

# System: Candida albicans
# Test: Antifungal activity against Candida albicans ATCC 64124 incubated for 48 hrs by modified CLSI M27-A3 protocol based method
# Assay type: functional
# Conditions: ATCC 64124, 48 h
row,SMILES,MIC50 [µM]
1,CCCC(O)(Cn1cncn1)c1ccc(Cl)cc1Cl (centres undefined),13
2,CCCCCC(O)(Cn1cncn1)c1ccc(F)cc1 (centres undefined),> 113

# System: not listed separately
# Test: Selectivity index, ratio of EC50 for toxicity in human A549 cells to MIC50 for antifungal activity against Candida albicans ATCC 64124
# Assay type: cell-based
# Conditions: read-out: Selectivity Index
# Procedure, shortened: as §1
row,SMILES,selectivity ratio
1,CCCC(O)(Cn1cncn1)c1ccc(Cl)cc1Cl (centres undefined),8
2,CCCCCC(O)(Cn1cncn1)c1ccc(F)cc1 (centres undefined),1

# System: Pichia kudriavzevii
# Test: Antifungal activity against Candida krusei ATCC 6258 incubated for 48 hrs by modified CLSI M27-A3 protocol based method
# Assay type: functional
# Conditions: ATCC 6258, 48 h, read-out: MIC100
# Procedure, shortened: as §3
row,SMILES,MIC [µM]
1,CCCC(O)(Cn1cncn1)c1ccc(Cl)cc1Cl (centres undefined),0.2
2,CCCCCC(O)(Cn1cncn1)c1ccc(F)cc1 (centres undefined),3.5

# System: not listed separately
# Test: Selectivity index, ratio of EC50 for toxicity in human BEAS2B cells to MIC50 for antifungal activity against ITC and FLC-susceptible Candida albicans ATCC MYA-2876
# Assay type: cell-based
# Conditions: BEAS-2B cells, read-out: Selectivity Index
# Procedure, shortened: as §4
row,SMILES,selectivity ratio
1,CCCC(O)(Cn1cncn1)c1ccc(Cl)cc1Cl (centres undefined),16
2,CCCCCC(O)(Cn1cncn1)c1ccc(F)cc1 (centres undefined),4

# System: not listed separately
# Test: Selectivity index, ratio of EC50 for toxicity in human A549 cells to MIC50 for antifungal activity against Candida krusei ATCC 6258
# Conditions: not given
row,SMILES,selectivity ratio
1,CCCC(O)(Cn1cncn1)c1ccc(Cl)cc1Cl (centres undefined),522
2,CCCCCC(O)(Cn1cncn1)c1ccc(F)cc1 (centres undefined),32

# System: not listed separately
# Test: Selectivity index, ratio of EC50 for toxicity in human BEAS2B cells to MIC50 for antifungal activity against ITC and FLC-resistant Candida albicans ATCC MYA-1003
# Assay type: cell-based
# Conditions: BEAS-2B cells, read-out: Selectivity Index
# Procedure, shortened: as §1
row,SMILES,selectivity ratio
1,CCCC(O)(Cn1cncn1)c1ccc(Cl)cc1Cl (centres undefined),32
2,CCCCCC(O)(Cn1cncn1)c1ccc(F)cc1 (centres undefined),1

# System: Candida albicans
# Test: Antifungal activity against ITC and FLC-resistant Candida albicans ATCC MYA-1003 incubated for 48 hrs by modified CLSI M27-A3 protocol based method
# Assay type: functional
# Conditions: ATCC MYA-1003, 48 h
# Procedure, shortened: as §2
row,SMILES,MIC50 [µM]
1,CCCC(O)(Cn1cncn1)c1ccc(Cl)cc1Cl (centres undefined),3.2
2,CCCCCC(O)(Cn1cncn1)c1ccc(F)cc1 (centres undefined),> 113

# System: not listed separately
# Test: Toxicity in human A549 cells assessed as reduction in cell viability incubated for 24 hrs by resazurin dye based assay
# Conditions: not given
# Procedure, shortened: as §5
row,SMILES,EC50 at 24 h [µg/mL]
1,CCCC(O)(Cn1cncn1)c1ccc(Cl)cc1Cl (centres undefined),> 31.3
2,CCCCCC(O)(Cn1cncn1)c1ccc(F)cc1 (centres undefined),> 31.3

# System: not listed separately
# Test: Selectivity index, ratio of […] for toxicity in human BEAS2B cells to MIC50 for antifungal activity against Aspergillus flavus ATCC MYA-3631
# Assay type: cell-based
# Conditions: BEAS-2B cells, read-out: Selectivity Index
row,SMILES,selectivity ratio
1,CCCC(O)(Cn1cncn1)c1ccc(Cl)cc1Cl (centres undefined),2
2,CCCCCC(O)(Cn1cncn1)c1ccc(F)cc1 (centres undefined),1

# Source: ChEMBL document CHEMBL4265871, “Novel alkylated azoles as potent antifungals” (Eur J Med Chem, 2017)
